Test results reported in article PMC4181337 (Metallomics : integrated biometal science, 2013).
Where “and” joins values, the source holds several entries; their conditions need not be identical. Equal entries are not always repeated.

What was measured:
human red blood cells = conditions: inhibitor of the general anion transporter; cited from earlier work
[1] = Beagle dog, intravenous, radiolabeled; cited from earlier work
[2] = tested on: patients with type 2 diabetes; format: in vivo, human
Summary of the method: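 Patients took placebo, then oral VOSO4 tablets with meals (3/day) for six weeks. They self-monitored blood glucose before meals and at bedtime daily, reported as weekly averages. Two-step euglycemic-hyperinsulinemic clamps were run before and after treatment: overnight low-dose insulin to normalise glucose, then primed-continuous insulin at 0.5 and then 1.0 mU/kg/min, 2 h each. Glucose was checked every 5 min with variable glucose infusion. M was normalised to body mass.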

[3] = Whole blood total V pharmacokinetics; format: in vivo, human
Summary of the method: (§1)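 Diabetic patients were dosed with oral VOSO4 for forty days, followed by a sixteen-day washout, with periodic blood sampling. Total V was measured by GFAAS against a same-day standard curve; serum was run directly and whole blood after extra preparation. Decline was fitted to a one-compartment first-order model using the last dosing day plus three later points, giving k and half time. Accumulation was fitted using the washout k. AUC in (ng/mL)days was calculated for the exposure and decline phases.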

[4] = 24 hour urinary V clearance at steady state; format: in vivo, human
Summary of the method: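 Type 2 diabetic patients took VOSO4 orally as tablets with meals, 3 per day, for six weeks. 24 hour urine was collected at steady state, with one to three collections per patient. Urine was analysed directly for total V by Zeeman-corrected GFAAS against a standard curve run the same day. Steady-state urinary V output was taken as the minimum amount absorbed.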

[5] = Serum total V pharmacokinetics; format: in vivo, human
Summary of the method: as §1

[6] = tested on: patients with type 2 diabetes; experiment: Adverse symptoms reported during the clinical study; format: in vivo, human; conditions: doses of V used in this clinical study; not severe enough to drop subjects
[7] = tested on: patients with type 2 diabetes; conditions: two higher dose groups (50, 100 mg V), six weeks; cited from earlier work
[8] = of the 8 patients receiving 100 mg V/day
[9] = 50 mg V/day oral as VOSO4, 6 weeks, group mean ± SD
[10] = 50 mg V/day oral as VOSO4, 6 weeks, individual patient
[11] = 50 mg V/day oral as VOSO4, exposure and decline phases, individual patient
[12] = 50 mg V/day oral as VOSO4, group mean ± SD
[13] = 100 mg V/day oral as VOSO4, 6 weeks, group mean ± SD
[14] = 100 mg V/day oral as VOSO4, 6 weeks, individual patient
[15] = 100 mg V/day oral as VOSO4, exposure and decline phases, individual patient
[16] = 100 mg V/day oral as VOSO4, group mean ± SD
[17] = 25 mg V/day oral as VOSO4, group mean
[18] = patients taking 100 mg V per day
[19] = 25 mg V/day oral as VOSO4, 6 weeks, group mean

Structure (SMILES): CC(=O)/C=C(/C)[O-].CC(=O)/C=C(/C)[O-].[O]=[V+2] [VO(acac)2]
- uptake by human red blood cells in the presence of DIDS (human red blood cells): no change

Structure (SMILES): [O]=[V]([O-])([O-])[O-] [vanadate]
- uptake by human red blood cells in the presence of DIDS (human red blood cells): blocked
- half time of single exponential decline (majority of the dose) [1]: 24 h

Structure (SMILES): O=S(=O)([O-])[O-].[O]=[V+2] [vanadyl sulfate]
- patients with improved responses for all three variables ([2]; of the 5 patients receiving 50 mg V/day): 2
- patients who responded well for all three variables [2, 8]: three
- patients who responded well for two variables [2, 8]: four
- Pk Blood V [3, 9]: 85 ± 54 ng/mL
- SS Blood V [3, 9]: 65 ± 39 ng/mL
- Pk Blood V [3, 10]: 163 ng/mL and 26 ng/mL and 109 ng/mL and 50 ng/mL and 75 ng/mL
- Bld V t1/2 ([3]; 50 mg V/day oral as VOSO4, decline phase, individual patient): 10.0 days and 2.9 days and 4.4 days and 3.9 days and 6.7 days
- AUC Blood V [3, 11]: 3762 (ng/mL)days and 701 (ng/mL)days and 3474 (ng/mL)days and 2025 (ng/mL)days and 1788 (ng/mL)days
- AUC Blood V [3, 12]: 2351 ± 1264 (ng/mL)days
- Bld V t1/2 [3, 12]: 5.6 ± 2.8 days
- Pk Blood V [3, 13]: 201 ± 200 ng/mL
- SS Blood V [3, 13]: 205 ± 164 ng/mL
- Pk Blood V [3, 14]: 136 ng/mL and 132 ng/mL and 264 ng/mL and 654 ng/mL and 95 ng/mL and 225 ng/mL
- Bld V t1/2 ([3]; 100 mg V/day oral as VOSO4, decline phase, individual patient): 4.0 days and 4.3 days and 7.2 days and 6.1 days and 2.1 days and 3.0 days and 8.7 days
- AUC Blood V [3, 15]: 5648 (ng/mL)days and 5863 (ng/mL)days and 10552 (ng/mL)days and 20245 (ng/mL)days and 3741 (ng/mL)days and 6998 (ng/mL)days and 2341 (ng/mL)days
- AUC Blood V [3, 16]: 7912 ± 6023 (ng/mL)days
- Bld V t1/2 [3, 16]: 5.1 ± 2.4 days
- Mean Urine [V] at Steady State [4, 17]: 54 ng/mL
- Mean Urine [V] at Steady State ([4]; 25 mg V/day oral as VOSO4, individual patient): 60 ng/mL and 47 ng/mL
- 24 hour urinary V output at steady state ([4]; 50 mg V group, oral vanadyl sulfate): 0.18 ± 0.24 mg
- Mean Urine [V] at Steady State [4, 12]: 59 ± 80 ng/mL
- Mean Urine [V] at Steady State ([4]; 50 mg V/day oral as VOSO4, individual patient): 215 ng/mL and 29 ng/mL and 165 ng/mL and 18 ng/mL and 22 ng/mL
- 24 hour urinary V output at steady state ([4]; 100 mg V group, oral vanadyl sulfate): 0.97 ± 0.84 mg
- Mean Urine [V] at Steady State [4, 16]: 654 ± 705 ng/mL
- Mean Urine [V] at Steady State ([4]; 100 mg V/day oral as VOSO4, individual patient): 412 ng/mL and 468 ng/mL and 457 ng/mL and 2199 ng/mL and 207 ng/mL and 703 ng/mL and 135 ng/mL
- absorbed fraction of the administered V ([4]; 16 type 2 diabetic patients, oral vanadyl sulfate): about 1%
- absorption of the administered dose ([4]; 50 and 100 mg V groups, estimated from steady state urinary output): ≤ 1%
- V excreted [4, 18]: approximately 1 mg V per day
- absorption of V entering the GI tract [4, 18]: 1%
- absorption of V, of the daily dose ([4]; three doses of V used (25, 50, 100 mg/day)): less than 1%
- Pk Serum V [5, 19]: 18.9 ng/mL
- SS Serum V [5, 19]: 15.4 ng/mL
- Pk Serum V ([5]; 25 mg V/day oral as VOSO4, 6 weeks, individual patient): 16.7 ng/mL and 21.1 ng/mL
- Ser V t1/2 [5, 17]: 2.7 days
- Pk Serum V [5, 9]: 81.7 ± 40 ng/mL and 81.7 ± 40.5 ng/mL
- SS Serum V [5, 9]: 63.1 ± 37.8 ng/mL
- Pk Serum V [5, 10]: 125 ng/mL and 87.0 ng/mL and 114 ng/mL and 30.2 ng/mL and 51.7 ng/mL
- AUC Serum V [5, 11]: 3538 (ng/mL)days and 1747 (ng/mL)days and 3894 (ng/mL)days and 946 (ng/mL)days and 617 (ng/mL)days
- AUC Serum V [5, 12]: 2149 ± 1494 (ng/mL)days
- Ser V t1/2 [5, 12]: 4.7 ± 1.6 days
- ratio of serum AUC to whole blood AUC, mean value ([5]; 50 mg dose group): 1.07±0.86 (ng/mL)days
- Pk Serum V [5, 13]: 319 ± 268 ng/mL
- SS Serum V [5, 13]: 314 ± 178 ng/mL
- Pk Serum V [5, 14]: 252 ng/mL and 227 ng/mL and 423 ng/mL and 906 ng/mL and 213 ng/mL and 368 ng/mL and 144 ng/mL
- AUC Serum V [5, 15]: 8695 (ng/mL)days and 8328 (ng/mL)days and 15779 (ng/mL)days and 26713 (ng/mL)days and 8041 (ng/mL)days and 11412 (ng/mL)days and 4781 (ng/mL)days
- AUC Serum V [5, 16]: 11965 ± 7340 (ng/mL)days
- Ser V t1/2 [5, 16]: 4.6 ± 2.5 days
- ratio of serum AUC to whole blood AUC, mean value ([5]; 100 mg dose group): 1.65±0.32 (ng/mL)days
- fold increase in steady state serum V concentration ([5]; 25 to 50 mg dose groups): 4 fold
- fold increase in steady state serum V concentration ([5]; 50 to 100 mg dose groups): 5 fold
- adverse symptoms [6]: symptoms of gastrointestinal distress
- patients with improved fasting blood glucose [7]: approximately 50%

Structure (SMILES): O=S(=O)([O-])[O-].[O]=[V+2] [vanadyl]
- half time of single exponential decline (majority of the dose) [1]: 24 h
